Results from ChEMBL document CHEMBL3102749, “Antiprotozoal activity of dicationic 3,5-diphenylisoxazoles, their prodrugs and aza-analogues” (Bioorg Med Chem, 2014).
Calls of active or inactive are those of the source. The calls are words filed in the database; no cut-off is given here.

Tests used:
[1] = Selectivity index, ratio of IC50 for rat L6 cells to IC50 for Trypanosoma brucei rhodesiense STIB900; assay type: toxicity, cell-based; conditions: read-out: Ratio IC50
Procedure, shortened: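 Ratio of IC50 in L6 rat myoblast cytotoxicity assay to IC50 against T. b. rhodesiense STIB900; each IC50 is the mean of two independent assays.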

[2] = Selectivity index, ratio of IC50 for rat L6 cells to IC50 for chloroquine/pyrimethamine-resistant Plasmodium falciparum K1 infected in human red blood cells; assay type: toxicity, cell-based; conditions: read-out: Ratio IC50
Procedure, shortened: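 Ratio of IC50 in L6 rat myoblast cytotoxicity assay to IC50 against P. falciparum K1; each IC50 is the mean of two independent assays.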

[3] = system: Trypanosoma brucei rhodesiense; assay: Antitrypanosomal activity against Trypanosoma brucei rhodesiense STIB900 assessed as growth inhibition after 70 hrs by Alamar blue assay; assay type: functional, organism-based; conditions: STIB900, 70 h
Plasmodium falciparum = assay: Antiplasmodial activity against chloroquine/pyrimethamine-resistant Plasmodium falciparum K1 infected in human red blood cells assessed as [3H]-hypoxanthine incorporation incubated for 48 hrs prior to [3H]-hypoxanthine addition measured after 24 hrs by liquid scintillation counting analysis; assay type: functional, organism-based
L6 = assay: Cytotoxicity against rat L6 cells assessed as cell viability after 70 hrs by Alamar blue assay; assay type: cell-based; conditions: L6, 70 h
[4] = system: Trypanosoma brucei rhodesiense; assay: Trypanocidal activity against bloodstream form of Trypanosoma brucei rhodesiense STIB900 infected in NMRI mouse assessed as mean survival days at 5 mg/kg, ip qd administered for 4 days; assay type: functional; conditions: route intraperitoneal
Procedure, shortened: (§1)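 Mice infected with T. b. rhodesiense STIB900 (acute model) dosed once daily for 4 consecutive days, ip (diamidines) or oral (prodrugs). Cure means survival to 60 days post infection without parasitemia relapse. Mean survival days post infection are averaged over all mice, with cured mice counted as >60 days.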

[5] = system: Trypanosoma brucei rhodesiense; assay: Trypanocidal activity against bloodstream form of Trypanosoma brucei rhodesiense STIB900 infected in NMRI mouse assessed as decrease in parasitemia at 5 mg/kg, ip qd administered for 4 days measured once per week until 60 days by microscopic analysis; assay type: functional, organism-based; design: dose 5 mg/kg
Procedure, shortened: (§2)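 Mice infected with T. b. rhodesiense STIB900 received one dose daily for 4 consecutive days, 4 mice per group. Diamidines were given intraperitoneally and prodrugs orally. The primary endpoint was cures per group: a mouse counted as cured if it survived 60 days post-infection without parasitemia relapse.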

[6] = system: Trypanosoma brucei rhodesiense; assay: Trypanocidal activity against bloodstream form of Trypanosoma brucei rhodesiense STIB900 infected in NMRI mouse assessed as decrease in parasitemia at 25 mg/kg, po qd administered for 4 days measured once per week until 60 days by microscopic analysis; assay type: functional, organism-based; design: dose 25 mg/kg; procedure, shortened: as §2
[7] = system: Trypanosoma brucei rhodesiense; assay: Trypanocidal activity against bloodstream form of Trypanosoma brucei rhodesiense STIB900 infected in NMRI mouse assessed as mean survival days at 25 mg/kg, po qd administered for 4 days; assay type: functional; procedure, shortened: as §1

Structure (SMILES)	selectivity ratio [1]	selectivity ratio [2]	IC50 [3] [nM]	IC50 (Plasmodium falciparum) [nM]	IC50 (L6) [nM]	MSD [4] [days]	Activity [5]	Activity [6]	MSD [7] [days]
N=C(N)c1ccnc(-c2cc(-c3cc(C(=N)N)ccn3)on2)c1	> 32	> 550	5710	327	> 180000	–	–	–	–
Cl.Cl.N=C(N)c1cccc(-c2cc(-c3ccc(C(=N)N)nc3)no2)c1	1120	3800	1.8	0.5	2080	>60	Active	–	–
Cl.Cl.N/C(=N\O)c1ccc(-c2cc(-c3cccc(/C(N)=N/O)c3)no2)cc1	–	–	–	–	–	–	–	inactive	20
COc1cc(/C(N)=N/O)ccc1-c1cc(-c2ccc(/C(N)=N/O)cc2)on1.Cl.Cl	–	–	–	–	–	–	–	–	>42
COc1ccc(/C(N)=N/O)cc1-c1cc(-c2ccc(/C(N)=N/O)cc2)on1.Cl.Cl	–	–	–	–	–	–	–	inactive	18.25
Cl.Cl.N=C(N)c1cccc(-c2cc(-c3cncc(C(=N)N)c3)on2)c1	> 964	> 9170	207	21.7	> 180000	21.75	inactive	–	–
CO/N=C(\N)c1ccc(-c2cc(-c3ccc(/C(N)=N/OC)cc3OC)on2)cc1.Cl.Cl	–	–	–	–	–	–	–	inactive	15.75
COc1cc(/C(N)=N/O)ccc1-c1cc(-c2cccc(/C(N)=N/O)c2)no1.Cl.Cl	–	–	–	–	–	–	–	inactive	8
COc1c(/C(N)=N/O)cccc1-c1cc(-c2cccc(/C(N)=N/O)c2OC)on1.Cl.Cl	–	–	–	–	–	–	–	inactive	6
Cl.Cl.Cl.N/C(=N\O)c1ccc(-c2cc(-c3ccc(/C(N)=N/O)cc3Cl)on2)cc1	–	–	–	–	–	–	–	inactive	>36.5
CO/N=C(\N)c1ccc(-c2cc(-c3ccc(/C(N)=N/OC)cc3Cl)on2)cc1.Cl.Cl.Cl	–	–	–	–	–	–	–	inactive	39
N=C(N)c1cccc(-c2cc(-c3cc(C(=N)N)ccn3)no2)c1	265	8700	492	15	130000	–	–	–	–
CO/N=C(\N)c1ccc(-c2cc(-c3cc(/C(N)=N/OC)ccc3OC)no2)cc1.Cl.Cl	–	–	–	–	–	–	–	–	>37.25
Cl.Cl.N=C(N)c1cccc(-c2cc(-c3ccc(C(=N)N)nc3)on2)c1	379	1290	3.7	1.1	1400	>41.75	inactive	–	–
Cl.Cl.N=C(N)c1ccc(-c2cc(-c3ccc(C(=N)N)cc3)on2)cc1	–	–	–	–	–	>60	–	–	–
N=C(N)c1cncc(-c2cc(-c3cccc(C(=N)N)c3)on2)c1	> 309	> 10000	583	18	> 180000	–	–	–	–
Cl.Cl.N=C(N)c1ccc(-c2cc(-c3ccc(C(=N)N)cn3)no2)cc1	915	2770	50.5	16.7	46200	>52.75	–	–	–
COc1cc(C(=N)N)ccc1-c1cc(-c2cc(C(=N)N)ccc2OC)on1.Cl.Cl	–	–	–	–	–	>60	Active	–	–
Cl.Cl.N=C(N)c1ccc(-c2cc(-c3cncc(C(=N)N)c3)on2)cc1	302	231	14.4	18.9	4370	>54.5	–	–	–
COc1cc(C(=N)N)ccc1-c1cc(-c2ccc(C(=N)N)cc2)on1.Cl.Cl	–	–	–	–	–	>60	Active	–	–
Cl.Cl.N=C(N)c1ccc(-c2cc(-c3ccc(C(=N)N)nc3)on2)cc1	643	1050	2.7	1.7	1760	>57.25	–	–	–

Structure (SMILES)	selectivity ratio [1]	selectivity ratio [2]	IC50 [3] [nM]	IC50 (Plasmodium falciparum) [nM]	IC50 (L6) [nM]	MSD [4] [days]	Activity [5]	Activity [6]	MSD [7] [days]
C[C@@H]1CC[C@H]2[C@@H](C)C(=O)O[C@@H]3O[C@@]4(C)CC[C@@H]1[C@]32OO4 [ARTEMISININ]	–	–	–	4	> 180000	–	–	–	–
Cl.Cl.Cl.N=C(N)c1ccc(-c2cc(-c3ccc(C(=N)N)cc3Cl)no2)cc1	–	–	–	–	–	28	inactive	–	–
Cl.Cl.Cl.N=C(N)c1cccc(-c2cc(-c3cc(C(=N)N)ccc3Cl)no2)c1	–	–	–	–	–	22.25	inactive	–	–
N=C(N)c1ccc(-c2cc(-c3cc(C(=N)N)ccn3)no2)nc1	> 180	> 2430	1670	7.4	> 180000	–	–	–	–
CO/N=C(\N)c1cccc(-c2cc(-c3ccc(/C(N)=N/OC)cc3OC)no2)c1.Cl.Cl	–	–	–	–	–	–	–	–	>50
N=C(N)c1ccc(-c2cc(-c3ccc(C(=N)N)cn3)on2)nc1	> 302	> 1350	596	134	> 180000	–	–	–	–
Cl.Cl.Cl.N=C(N)c1ccc(-c2cc(-c3ccc(C(=N)N)cc3Cl)on2)cc1	–	–	–	–	–	>31	inactive	–	–
COc1cc(C(=N)N)ccc1-c1cc(-c2ccc(C(=N)N)cc2OC)on1.Cl.Cl	–	–	–	–	–	>60	Active	–	–
N=C(N)c1ccc(-c2cc(-c3cc(C(=N)N)ccn3)on2)nc1	> 53	> 1260	3380	142	> 180000	–	–	–	–
COc1ccc(C(=N)N)cc1-c1cc(-c2ccc(C(=N)N)cc2[N+](=O)[O-])no1.Cl.Cl	–	–	–	–	–	>60	Active	–	–
Cl.Cl.N=C(N)c1ccc(-c2cc(-c3ccc(C(=N)N)cc3[N+](=O)[O-])on2)cc1	–	–	–	–	–	>53.75	–	–	–
N=C(N)c1cncc(-c2cc(-c3cncc(C(=N)N)c3)on2)c1	> 29	> 1250	6120	144	> 180000	–	–	–	–
Cl.Cl.Cl.N=C(N)c1cccc(-c2cc(-c3cc(C(=N)N)ccc3Cl)on2)c1	–	–	–	–	–	25	inactive	–	–
Cl.Cl.N=C(N)c1ccc(-c2cc(-c3cc(C(=N)N)ccn3)on2)cc1	2320	2570	64.3	58	149000	28.5	inactive	–	–
CO/N=C(\N)c1ccc(-c2cc(-c3ccc(/C(N)=N/OC)cc3)on2)cc1.Cl.Cl	–	–	–	–	–	–	–	–	>42.25
Cl.Cl.N=C(N)c1ccc(-c2cc(-c3cccc(C(=N)N)c3)no2)nc1	15900	27800	7.2	4.1	115000	>38.75	inactive	–	–
Cl.Cl.N=C(N)c1ccc(-c2cc(-c3ccc(C(=N)N)cc3[N+](=O)[O-])no2)cc1	–	–	–	–	–	>51.25	–	–	–
Nc1nc(N)nc(Nc2ccc([As]3SCC(CO)S3)cc2)n1 (stereo unspecified)	–	–	–	–	–	–	Active	–	–
N=C(N)c1cccc(-c2cc(-c3cc(C(=N)N)ccn3)on2)c1	> 986	> 7230	183	24.9	> 180000	–	–	–	–
Cl.Cl.Cl.N=C(N)c1cccc(-c2cc(-c3ccc(C(=N)N)cc3Cl)no2)c1	–	–	–	–	–	24	inactive	–	–
Cl.Cl.N=C(N)c1ccc(-c2cc(-c3ccc(C(=N)N)cn3)on2)cc1	2970	3750	12.1	9.6	35900	>44	–	–	–
